ChEMBL document CHEMBL1122081, “2-(Aminomethyl)phenols, a new class of saluretic agents. 4. Effects of oxygen and/or nitrogen substitution” (J Med Chem, 1982)

How the values were obtained:
Conditions in all cases: in vivo
Rattus norvegicus [1] = species: Rattus norvegicus; test: Saluretic property (excretion of Na+ in rat); type: ADME, organism-based
In short: (§1)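 Rats dosed orally; urinary Na+ excretion (microequiv) scored per dose level. Each score is the geometric mean of three animals per cage, with three cages per dose.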

Rattus norvegicus [2] = test: Saluretic property (excretion of Na+ in rat after PO dosing); type: ADME, organism-based; in short: as §1
Canis familiaris [3] = test: Saluretic property was estimated by the excretion of Na+ in dog administered intravenously; microequiv of Na+/min at 5 mg/kg iv stat, 0-99; type: ADME, organism-based, Canis lupus familiaris; design: dose 5 mg/kg, route intravenous
In short: (§2)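 Dogs of 15-20 kg were given a single stat intravenous dose of 5 mg/kg and Na+ excretion was measured in microequiv/min. The score is the average of two dogs, or three where designated.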

Rattus norvegicus [4] = test: Saluretic property was estimated by the excretion of Na+ in rat administered orally; microequiv of Na+ at 16.5 mg/kg […]; type: ADME, organism-based; design: dose 16.5 mg/kg; in short: as §1
Rattus norvegicus [5] = test: Saluretic property was estimated by the excretion of Na+ in rat administered orally; microequiv of Na+ at 5 mg/kg […]; type: ADME, organism-based; design: dose 5 mg/kg; in short: as §1
Canis familiaris [6] = test: Saluretic property was estimated by the excretion of Na+ in dog administered intravenously; microequiv of Na+/min at 5 mg/kg iv stat, 100-249; type: ADME, organism-based, Canis lupus familiaris; design: dose 5 mg/kg, route intravenous; in short: as §2
Canis familiaris [7] = test: Saluretic property was estimated by the excretion of Na+ in dog administered intravenously; microequiv of Na+/min at 5 mg/kg iv stat, 250-399; type: ADME, organism-based, Canis lupus familiaris; design: dose 5 mg/kg, route intravenous; in short: as §2
Canis familiaris [8] = test: Saluretic property was estimated by the excretion of Na+ in dog administered intravenously; microequiv of Na+/min at 5 mg/kg iv stat, >900; type: ADME, organism-based, Canis lupus familiaris; design: dose 5 mg/kg, route intravenous; in short: as §2
Rattus norvegicus [9] = test: Saluretic property was estimated by the excretion of Na+ in rat administered orally; microequiv of Na+ at 1 mg/kg […]; type: ADME, organism-based; design: dose 1 mg/kg; in short: as §1
Canis familiaris [10] = test: Saluretic property was estimated by the excretion of Na+ in dog administered intravenously; microequiv of Na+/min at 5 mg/kg iv stat, 600-799; type: ADME, organism-based, Canis lupus familiaris; design: dose 5 mg/kg, route intravenous; in short: as §2

| SMILES | Saluretic potency (Rattus norvegicus [1]) | Saluretic potency (Rattus norvegicus [2]) | Saluretic potency (Canis familiaris [3]) | also measured |
| --- | --- | --- | --- | --- |
| CC(C)(C)c1cc(I)c(O)c(CNC(N)=O)c1 | < 0.3 u equiv | < 0.2 u equiv | 0 u equiv min-1 | – |
| CC(C)(C)c1cc(I)c2c(c1)CNC(=O)O2 | 0.9 u equiv | 0.7 u equiv | – | Saluretic potency (Rattus norvegicus [4]): 0.4 u equiv |
| CC(C)(C)c1cc(I)c(O)c(CNC2CCCCC2)c1.Cl | < 0.3 u equiv | < 0.2 u equiv | – | – |
| CC(C)(C)c1cc(I)c(O)c(CNC2=NCCO2)c1 | < 0.3 u equiv | < 0.2 u equiv | – | – |
| CC(C)(C)c1cc(I)c(OS(C)(=O)=O)c(CN)c1.Cl | < 0.3 u equiv | < 0.2 u equiv | – | – |
| CC(C)(C)c1cc(I)c(OS(=O)(=O)O)c(CN)c1 | 2.9 u equiv | 2.4 u equiv | – | Saluretic potency (Rattus norvegicus [4]): 1.4 u equiv; Saluretic potency (Rattus norvegicus [5]): 0.5 u equiv |
| CC(C)(C)c1cc(I)c(O)c(CNS(=O)(=O)O)c1 | 1.5 u equiv | 1.2 u equiv | – | Saluretic potency (Rattus norvegicus [4]): 0.5 u equiv; Saluretic potency (Rattus norvegicus [5]): 0.3 u equiv |
| Oc1c(Cl)cc(Cl)c(Cl)c1CN1CCCCC1 | < 0.3 u equiv | < 0.2 u equiv | 0 u equiv min-1 | – |
| CC(C)(C)c1cc(I)c(O)c(C[N+](C)(C)C)c1.[I-] | < 0.3 u equiv | 0.2 u equiv | 0 u equiv min-1 | – |
| Oc1c(Cl)cc(Cl)c(Cl)c1CN1CCOCC1 | < 0.3 u equiv | < 0.2 u equiv | – | Saluretic potency (Canis familiaris [6]): 100 u equiv min-1 |
| CC(C)(C)c1cc(Cl)c(O)c(C[n+]2ccc(N)cc2)c1.[Cl-] | – | – | 0 u equiv min-1 | – |
| CC(C)(C)c1cc(I)c(O)c(CNC2=NCCN2)c1 | < 0.3 u equiv | < 0.2 u equiv | 0 u equiv min-1 | – |
| CC(C)(C)c1cc(I)c(O)c(CN=C(N)N)c1 | < 0.3 u equiv | < 0.2 u equiv | – | – |
| CC(C)(C)c1cc(Cl)c2c(c1)CNC(=O)CO2 | < 0.3 u equiv | < 0.2 u equiv | – | – |
| O=C(NCc1c(O)c(Cl)cc(Cl)c1Cl)C(Cl)(Cl)Cl | < 0.3 u equiv | < 0.2 u equiv | – | Saluretic potency (Canis familiaris [7]): 400 u equiv min-1 |
| CC(C)(C)c1cc(Cl)c2c(c1)CNCCO2.Cl | < 0.3 u equiv | < 0.2 u equiv | 0 u equiv min-1 | – |
| CC(C)(C)c1cc(Cl)c(O)c(/C=N/N=C(N)N)c1 | < 0.3 u equiv | < 0.2 u equiv | – | Saluretic potency (Canis familiaris [6]): 100 u equiv min-1 |
| O=C(NCc1c(O)c(Cl)cc(Cl)c1Cl)C(F)(F)F | 2.4 u equiv | 1.8 u equiv | – | Saluretic potency (Rattus norvegicus [4]): 0.6 u equiv; Saluretic potency (Rattus norvegicus [5]): 0.4 u equiv |
| CC(C)(C)OC(=O)NCc1cc(C(C)(C)C)cc(I)c1O | < 0.3 u equiv | < 0.2 u equiv | – | – |
| O=C(CCl)NCc1c(O)c(Cl)cc(Cl)c1Cl | 1.5 u equiv | 1.2 u equiv | 0 u equiv min-1 | Saluretic potency (Rattus norvegicus [4]): 0.5 u equiv; Saluretic potency (Rattus norvegicus [5]): 0.3 u equiv |
| COc1c(I)cc(C(C)(C)C)cc1C[N+](C)(C)C.[I-] | – | – | 0 u equiv min-1 | – |
| CN(C)Cc1cc(C(C)(C)C)cc(I)c1O | – | 3.3 u equiv | 0 u equiv min-1 | Saluretic potency (Rattus norvegicus [4]): 2.7 u equiv; Saluretic potency (Rattus norvegicus [5]): 1.4 u equiv |

| SMILES | Saluretic potency (Rattus norvegicus [1]) | Saluretic potency (Rattus norvegicus [2]) | Saluretic potency (Canis familiaris [3]) | also measured |
| --- | --- | --- | --- | --- |
| CC(C)(C)c1cc(Cl)c(O)c(/C=N/N=C(/N)S)c1 | < 0.3 u equiv | < 0.2 u equiv | – | Saluretic potency (Canis familiaris [6]): 100 u equiv min-1 |
| CC(C)(C)c1cc(I)c(O)c(CNC2=NCCS2)c1 | < 0.3 u equiv | < 0.2 u equiv | – | – |
| O=CNCc1c(O)c(Cl)cc(Cl)c1Cl | < 0.3 u equiv | < 0.2 u equiv | 0 u equiv min-1 | – |
| CC(C)(C)c1cc(I)c(O)c(Cn2cnnn2)c1 | < 0.3 u equiv | < 0.2 u equiv | – | Saluretic potency (Canis familiaris [6]): 100 u equiv min-1 |
| CCN(CC)C(=O)COc1c(I)cc(C(C)(C)C)cc1CN.Cl | < 0.3 u equiv | < 0.2 u equiv | 0 u equiv min-1 | – |
| CC(C)(C)c1cc(Cl)c(O)c(CN)c1.Cl | – | 3.9 u equiv | – | Saluretic potency (Canis familiaris [8]): > 900 u equiv min-1; Saluretic potency (Rattus norvegicus [4]): 4.2 u equiv; Saluretic potency (Rattus norvegicus [5]): 3.6 u equiv; Saluretic potency (Rattus norvegicus [9]): 2.1 u equiv |
| CC(C)(C)c1cc(I)c(O)c(CNC2=NCCC2)c1.Cl | < 0.3 u equiv | < 0.2 u equiv | – | – |
| COc1c(Cl)cc(Cl)c(Cl)c1CN.Cl | < 0.3 u equiv | < 0.2 u equiv | 0 u equiv min-1 | – |
| CC(C)(C)c1cc(Cl)c(O)c(C[n+]2ccccc2)c1.[Cl-] | < 0.3 u equiv | < 0.2 u equiv | 0 u equiv min-1 | – |
| COc1c(I)cc(C(C)(C)C)cc1CN.Cl | < 0.3 u equiv | < 0.2 u equiv | 0 u equiv min-1 | – |
| CN(Cc1c(O)c(Cl)cc(Cl)c1Cl)CC1CCCO1 (stereo unspecified) | < 0.3 u equiv | < 0.2 u equiv | – | Saluretic potency (Canis familiaris [7]): 250 u equiv min-1 |
| CC(C)(C)c1cc(I)c(O)c(CNCCN)c1.Cl | 1.5 u equiv | 1.2 u equiv | 0 u equiv min-1 | Saluretic potency (Rattus norvegicus [4]): 0.5 u equiv; Saluretic potency (Rattus norvegicus [5]): 0.3 u equiv |
| CN(C)S(=O)(=O)Oc1c(I)cc(C(C)(C)C)cc1CN.Cl | 2.4 u equiv | 1.8 u equiv | – | Saluretic potency (Rattus norvegicus [4]): 0.6 u equiv; Saluretic potency (Rattus norvegicus [5]): 0.4 u equiv |
| CC(C)(C)c1cc(I)c(O)c(CN)c1.Cl | – | 3.9 u equiv | – | Saluretic potency (Canis familiaris [8]): > 900 u equiv min-1; Saluretic potency (Rattus norvegicus [4]): 4.2 u equiv; Saluretic potency (Rattus norvegicus [5]): 3.6 u equiv; Saluretic potency (Rattus norvegicus [9]): 2.1 u equiv |
| CC(C)(C)c1cc(Cl)c(O)c(CNS(N)(=O)=O)c1 | < 0.3 u equiv | < 0.2 u equiv | 0 u equiv min-1 | – |
| NCC(=O)NCc1c(O)c(Cl)cc(Cl)c1Cl | < 0.3 u equiv | < 0.2 u equiv min-1 | – | Saluretic potency (Canis familiaris [6]): 100 u equiv min-1 |
| CC(C)(C)c1cc(I)c2c(c1)CNS(=O)(=O)O2 | < 0.3 u equiv | < 0.2 u equiv | – | – |
| CN1CCN(Cc2cc(C(C)(C)C)cc(Cl)c2O)CC1.Cl | < 0.3 u equiv | < 0.2 u equiv | 0 u equiv min-1 | – |
| CC(C)(C)c1cc(I)c(OS(=O)(=O)c2ccccc2)c(CN)c1.Cl | 2.4 u equiv | 1.8 u equiv | – | Saluretic potency (Rattus norvegicus [4]): 0.6 u equiv; Saluretic potency (Rattus norvegicus [5]): 0.4 u equiv |
| CC(C)(C)c1cc(I)c(OCC(N)=O)c(CN)c1.Cl | < 0.3 u equiv | < 0.2 u equiv | – | Saluretic potency (Canis familiaris [6]): 100 u equiv min-1 |
| CCCCNCc1cc(C(C)(C)C)cc(I)c1O.Cl | – | 3.3 u equiv | – | Saluretic potency (Rattus norvegicus [4]): 2.7 u equiv; Saluretic potency (Rattus norvegicus [5]): 1.4 u equiv; Saluretic potency (Canis familiaris [10]): 600 u equiv min-1 |
